Results of several laboratories.

| Compound | tested on | assay | test system | setting | quantity | result |
| --- | --- | --- | --- | --- | --- | --- |
| Cc1c(C(N)=S)c(N)n(N)c(=O)c1C#N | Saccharomyces cerevisiae | microbial growth, well diffusion | ATCC9763 | 500 µg/mL | inhibition zone | 18 mm |
| Nc1ccc(/C=C/C(=O)N2CCc3c(oc4c(-c5ccc(F)cc5)cc(-c5ccc(C(=O)N6C[C@@H]7[C@H](C6)C7(F)F)nn5)cc34)C2)cn1 | PANC-1 | cell growth or viability, CCK-8 |  | 72 h | IC50 | > 20 µM |
| N#Cc1c(-c2ccc(OCc3ccccc3)cc2)c(C(N)=S)c(N)n(N)c1=O | Saccharomyces cerevisiae | microbial growth, well diffusion | ATCC9763 | 500 µg/mL | inhibition zone | 17 mm |
| Nc1ccc(/C=C/C(=O)N2CCc3c(oc4c(-c5ccc(F)cc5)cc(-c5ccc(C(=O)N6CCOCC6)nn5)cc34)C2)cn1 | PANC-1 | cell growth or viability, CCK-8 |  | 72 h | IC50 | > 20 µM |
| C=CC(=O)NC1CCN(c2ncc3ncnc(Nc4ccc(Oc5ccc6c(c5)ncn6C)c(C)c4)c3n2)CC1 | NUGC-4 | cell growth or viability |  |  | EC50 | 14.4 nM |
| CCCCCCCCCCCCCCCCOP(=O)([O-])OCC[N+](C)(C)C | Leishmania tropica | parasite growth, resazurin |  | promastigote | IC50 | 2.12 µM |
| CCOc1ccc(-c2c(Cc3ccc(OC)cc3)[nH]/c(=N/C(=O)C34CC5CC(CC(C5)C3)C4)n2C)cc1OC | Hepatitis B virus | viral replication, inhibitor | HePAD38 |  | IC50 | 10.9 µM |
| O=C(NC(=S)Nc1ccccc1O)c1cccs1 | Leishmania tropica | parasite growth, resazurin |  | promastigote | IC50 | 0.29 µM |
| N#Cc1c(-c2ccc(OCc3ccccc3)cc2)c(C(N)=O)c(N)n(N)c1=O | Saccharomyces cerevisiae | microbial growth, well diffusion | ATCC9763 | 500 µg/mL | inhibition zone | 16 mm |
| O=C(NC(=S)Nc1nccs1)c1ccco1 | Leishmania tropica | parasite growth, resazurin |  | promastigote | IC50 | 12.4 µM |
| CN(C)c1ccc(-c2c(C(N)=S)c(N)n(N)c(=O)c2C#N)cc1 | Saccharomyces cerevisiae | microbial growth, well diffusion | ATCC9763 | 500 µg/mL | inhibition zone | 14 mm |
| O=C(NO)c1ccc(CNc2nc3cccc(-c4ccc5c(c4)OCO5)n3n2)cc1 | SF-268 | cell growth or viability, SRB |  |  | GI50 | 470 nM |
